Converted amounts (≈) assume the structure as drawn. One block for each compound: values may come before it.
Experiments:
[1] = Aqueous solubility ([…] degree C); format: physicochemical; settings: for solubility: water, read-out: S; for S: buffer
[2] = target: T1, Epidermal growth factor receptor (Homo sapiens, UniProt P00533); assay: Inhibit of phosphorylation of a tyrosine/glutamic acid copolymer by epidermal growth factor receptor prepared from human A431 carcinoma cell vesicles by immunoaffinity chromatography.
T1 sequence (P00533 whole entry): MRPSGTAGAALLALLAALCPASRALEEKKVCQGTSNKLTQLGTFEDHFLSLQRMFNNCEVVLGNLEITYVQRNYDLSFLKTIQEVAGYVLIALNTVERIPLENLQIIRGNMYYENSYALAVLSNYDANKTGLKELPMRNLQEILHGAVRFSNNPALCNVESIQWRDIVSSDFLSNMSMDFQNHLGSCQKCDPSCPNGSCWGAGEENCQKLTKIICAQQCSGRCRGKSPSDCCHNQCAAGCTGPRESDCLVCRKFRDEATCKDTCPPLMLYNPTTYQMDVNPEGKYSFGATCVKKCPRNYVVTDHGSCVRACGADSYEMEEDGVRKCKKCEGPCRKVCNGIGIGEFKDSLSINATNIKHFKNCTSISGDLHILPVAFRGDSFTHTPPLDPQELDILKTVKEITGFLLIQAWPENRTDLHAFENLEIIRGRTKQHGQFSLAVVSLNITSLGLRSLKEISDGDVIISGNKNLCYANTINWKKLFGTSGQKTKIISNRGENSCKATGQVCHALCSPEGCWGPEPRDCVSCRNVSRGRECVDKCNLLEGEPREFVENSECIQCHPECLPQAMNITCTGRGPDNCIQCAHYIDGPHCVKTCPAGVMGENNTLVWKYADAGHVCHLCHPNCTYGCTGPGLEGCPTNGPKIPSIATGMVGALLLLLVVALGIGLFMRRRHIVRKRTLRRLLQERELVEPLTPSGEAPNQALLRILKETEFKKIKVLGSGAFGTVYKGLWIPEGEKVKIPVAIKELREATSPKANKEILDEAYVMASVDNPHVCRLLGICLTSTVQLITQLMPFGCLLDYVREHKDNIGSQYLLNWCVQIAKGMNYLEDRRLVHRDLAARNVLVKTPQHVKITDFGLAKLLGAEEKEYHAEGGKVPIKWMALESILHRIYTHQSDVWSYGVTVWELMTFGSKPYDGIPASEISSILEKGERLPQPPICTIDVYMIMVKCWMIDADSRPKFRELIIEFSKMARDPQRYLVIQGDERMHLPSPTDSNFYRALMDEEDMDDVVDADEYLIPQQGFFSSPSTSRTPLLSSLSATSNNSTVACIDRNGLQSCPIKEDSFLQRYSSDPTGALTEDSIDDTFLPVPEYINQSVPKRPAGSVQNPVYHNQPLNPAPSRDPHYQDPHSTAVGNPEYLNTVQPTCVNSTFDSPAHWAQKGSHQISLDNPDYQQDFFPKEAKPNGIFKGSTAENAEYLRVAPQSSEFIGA

[3] = test system: Mus musculus; assay: Weight change of EGFR tumor bearing mice at 400 mg/kg peroral dose, days 1-15 administration; format: functional
[4] = test system: Mus musculus; assay: Weight change of EGFR tumor bearing mice at 38 mg/kg ip dose, days 1-15 administration; format: functional; settings: route intraperitoneal
[5] = test system: MCF7; assay: Weight change in MCF-7 tumor bearing mice at 25 mg/kg ip dose, days 1-15 administration; format: functional; settings: route intraperitoneal
[6] = test system: Mus musculus; assay: Ratio of treated and control EGFR median tumor mass*100% in mice at 400 mg/kg peroral dose, days 1-15 administration; format: functional; settings: route oral
In short: (§1)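 Nude mice (NCr nu/nu, 18-22 g) were randomized and implanted sc with tumor fragments in the right axilla on day 0. Tumor lines were A431 epidermoid, NIH 3T3 fibroblasts transfected with human EGFR, and MCF-7 breast. Dosing was ip or oral, by average cage weight, with 6 mice/dose group. Vehicle was 6% dimethylacetamide/94% 50 mM sodium lactate pH 4.0 (suspension), or isethionate salt in water.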

[7] = test system: MCF7; assay: Ratio of treated and control MCF-7 median tumor mass*100% in mice at 50 mg/kg ip dose, days 1-15 administration; format: functional; settings: route intraperitoneal; in short: as §1
[8] = test system: SK-OV-3; assay: Weight change in SKOV-3 tumor bearing mice at 30 mg/kg ip dose, days 10-14,17-21,24-28 administration; format: functional; settings: route intraperitoneal
[9] = test system: Mus musculus; assay: Ratio of treated and control EGFR median tumor mass*100% in mice at 38 mg/kg ip dose, days 1-15 administration; format: functional; settings: route intraperitoneal; in short: as §1
[10] = test system: MCF7; assay: Weight change in MCF-7 tumor bearing mice at 50 mg/kg ip dose, days 1-15 administration; format: functional, organism-based; set-up: dose 50 mg/kg
[11] = test system: Mus musculus; assay: Net reduction in EGFR tumor burden between the first and last treatments in mice at 400 mg/kg peroral dose, days 1-15 administration; format: functional; settings: route oral
In short: (§2)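 NCr nu/nu nude mice (18-22 g) were randomized and implanted sc with A431 epidermoid, human-EGFR-transfected NIH 3T3 fibroblast, or MCF-7 breast tumor fragments in the right axilla on day 0. Dosing was ip or oral, by average cage weight, with 6 mice per dose group. Log net cell kill is the net reduction in tumor burden between the first and last treatments.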

[12] = test system: Mus musculus; assay: Net reduction in EGFR tumor burden between the first and last treatments in mice at 38 mg/kg ip dose, days 1-15 administration; format: functional; settings: route intraperitoneal; in short: as §1
[13] = test system: Mus musculus; assay: Difference in days for treated (T) and control (C) EGFR tumor fragments to reach 750 mg in mice at 38 mg/kg ip dose, administration days 1-15; format: functional; settings: route intraperitoneal
[14] = test system: MCF7; assay: Net reduction in MCF-7 tumor burden between the first and last treatments in mice at 25 mg/kg ip dose, days 1-15 administration; format: functional; settings: route intraperitoneal; in short: as §2
[15] = target: T1, Epidermal growth factor receptor; assay: Inhibition of EGF-dependent autophosphorylation of EGF-R in A431 cells
[16] = test system: A-431; assay: Difference in days for treated (T) and control (C) A431 tumors to reach 750 mg in mice at 75 mg/kg ip dose, days 7-21 administration; format: functional; settings: route intraperitoneal; in short: as §1
[17] = test system: MCF7; assay: Difference in days for treated (T) and control (C) MCF-7 tumor fragments to reach 750 mg in mice at 50 mg/kg ip dose, administration days 1-15; format: functional; settings: route intraperitoneal
[18] = test system: Mus musculus; assay: Difference in days for treated (T) and control (C) EGFR tumor fragments to reach 750 mg in mice at 400 mg/kg peroral dose, administration days 1-15; format: functional; settings: route oral
[19] = test system: A-431; assay: Difference in days for treated (T) and control (C) A431 tumor fragments to reach 750 mg in mice at 100 mg/kg peroral dose, administration days 7-21; format: functional; settings: route oral
[20] = test system: A-431; assay: Weight change in A431 tumor bearing mice at 100 mg/kg peroral dose, days 7-21 administration; format: functional; settings: route oral
[21] = test system: A-431; assay: Weight change in A431 tumor bearing mice at 75 mg/kg ip dose, days 7-21 administration; format: functional; settings: route intraperitoneal
[22] = test system: A-431; assay: Ratio of treated and control A431 median tumor mass*100% in mice at 75 mg/kg dose
[23] = test system: MCF7; assay: Difference in days for treated (T) and control (C) MCF-7 tumor fragments to reach 750 mg in mice at 25 mg/kg ip dose, administration days 1-15; format: functional; settings: route intraperitoneal
[24] = target: Receptor tyrosine-protein kinase erbB-2 (Homo sapiens, UniProt P04626); assay: Inhibition of heregulin-dependent autophosphorylation of ErbB2 receptor in MDA-MB-453 cells; format: functional, cell-based
Sequence of Receptor tyrosine-protein kinase erbB-2 (P04626 whole entry): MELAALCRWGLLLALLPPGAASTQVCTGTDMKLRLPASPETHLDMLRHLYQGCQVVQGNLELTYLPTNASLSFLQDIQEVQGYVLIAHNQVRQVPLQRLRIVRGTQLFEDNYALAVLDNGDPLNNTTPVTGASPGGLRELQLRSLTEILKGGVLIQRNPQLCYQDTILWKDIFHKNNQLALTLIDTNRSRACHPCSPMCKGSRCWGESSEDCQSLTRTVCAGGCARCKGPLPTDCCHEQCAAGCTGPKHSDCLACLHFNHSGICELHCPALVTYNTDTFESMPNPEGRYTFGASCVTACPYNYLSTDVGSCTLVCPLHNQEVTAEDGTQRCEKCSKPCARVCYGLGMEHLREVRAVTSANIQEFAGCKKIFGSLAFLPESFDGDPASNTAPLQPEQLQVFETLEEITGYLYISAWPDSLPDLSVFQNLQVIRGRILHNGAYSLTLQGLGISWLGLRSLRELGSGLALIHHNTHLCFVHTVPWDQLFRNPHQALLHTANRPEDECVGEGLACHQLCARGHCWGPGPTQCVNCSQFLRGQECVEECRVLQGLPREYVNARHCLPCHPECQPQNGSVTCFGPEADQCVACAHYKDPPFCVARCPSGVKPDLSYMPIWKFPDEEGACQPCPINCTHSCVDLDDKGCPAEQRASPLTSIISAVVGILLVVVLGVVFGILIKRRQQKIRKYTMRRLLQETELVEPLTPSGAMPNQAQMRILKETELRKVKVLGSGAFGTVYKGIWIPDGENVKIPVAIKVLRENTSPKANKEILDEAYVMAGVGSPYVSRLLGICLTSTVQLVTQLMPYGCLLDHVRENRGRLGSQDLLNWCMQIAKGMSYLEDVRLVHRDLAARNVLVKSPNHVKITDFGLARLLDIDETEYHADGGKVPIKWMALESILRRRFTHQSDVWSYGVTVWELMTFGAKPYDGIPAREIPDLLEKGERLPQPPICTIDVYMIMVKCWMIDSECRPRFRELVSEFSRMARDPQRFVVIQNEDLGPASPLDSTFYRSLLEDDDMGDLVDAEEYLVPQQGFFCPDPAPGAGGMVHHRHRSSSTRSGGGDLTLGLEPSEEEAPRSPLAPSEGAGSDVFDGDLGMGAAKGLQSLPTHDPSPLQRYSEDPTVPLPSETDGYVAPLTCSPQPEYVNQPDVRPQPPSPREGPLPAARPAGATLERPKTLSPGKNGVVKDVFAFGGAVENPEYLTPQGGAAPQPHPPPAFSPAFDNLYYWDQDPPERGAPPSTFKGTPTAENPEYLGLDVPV

[25] = test system: MCF7; assay: Ratio of treated and control MCF-7 median tumor mass*100% in mice at 25 mg/kg ip dose, days 1-15 administration; format: functional; settings: route intraperitoneal; in short: as §1
[26] = test system: SK-OV-3; assay: Difference in days for treated (T) and control (C) SKOV-3 tumor fragments to reach 750 mg in mice at 30 mg/kg ip dose, administration days 10-14,17-21,24-28; format: functional; settings: route intraperitoneal
[27] = test system: SK-OV-3; assay: Ratio of treated and control SKOV-3 median tumor mass*100% in mice at 30 mg/kg ip dose, days 10-14,17-21,24-28 administration; format: functional; settings: route intraperitoneal
[28] = test system: A-431; assay: Ratio of treated and control A431 median tumor mass*100% in mice at 100 mg/kg peroral dose, days 7-21 administration; format: functional; settings: route oral; in short: as §1
[29] = target: T1, Epidermal growth factor receptor; assay: Inhibition of autophosphorylation of epidermal growth factor receptor in A431 cells in culture
[30] = target: T1, Epidermal growth factor receptor; assay: (§3) Inhibition of tyrosine/glutamic acid copolymer phosphorylation by epidermal growth factor receptor prepared of human A431
[31] = test system: Mus musculus; assay: Log net cell kill of A431 tumor bearing mice at 25 mg/kg intraperitoneal dose, days 7-21 administration
[32] = test system: Mus musculus; assay: Net reduction in EGFR tumor burden between the first and last treatments in mice at 25 mg/kg ip dose, days 1-15 administration; format: functional; settings: route intraperitoneal; in short: as §2
[33] = test system: Mus musculus; assay: Ratio of treated and control EGFR median tumor mass*100% in mice at 200 mg/kg peroral dose, days 1-15 administration; format: functional; settings: route oral; in short: as §1
[34] = test system: Mus musculus; assay: Ratio of treated and control EGFR median tumor mass*100% in mice at 25 mg/kg ip dose, days 1-15 administration; format: functional; settings: route intraperitoneal; in short: as §1
[35] = Inhibition of Platelet-derived growth factor receptor (PDGFR); format: functional
[36] = test system: A-431; assay: Ratio of treated and control A431 median tumor mass*100% in mice at 25 mg/kg peroral dose, days 7-21 administration; format: functional; settings: route intraperitoneal, in the assay text read “intraperitoneal” for “peroral”; in short: as §1
[37] = target: T1, Epidermal growth factor receptor; assay: as §3; remark: listed apart in the source
[38] = test system: Mus musculus; assay: Difference in days for treated (T) and control (C) EGFR tumor fragments to reach 750 mg in mice at 200 mg/kg peroral dose, administration days 1-15; format: functional; settings: route oral
[39] = target: Proto-oncogene tyrosine-protein kinase Src (Homo sapiens, UniProt P12931); assay: Inhibition of c-Src tyrosine kinase; format: functional
Sequence of Proto-oncogene tyrosine-protein kinase Src (P12931 2-536 limits assumed): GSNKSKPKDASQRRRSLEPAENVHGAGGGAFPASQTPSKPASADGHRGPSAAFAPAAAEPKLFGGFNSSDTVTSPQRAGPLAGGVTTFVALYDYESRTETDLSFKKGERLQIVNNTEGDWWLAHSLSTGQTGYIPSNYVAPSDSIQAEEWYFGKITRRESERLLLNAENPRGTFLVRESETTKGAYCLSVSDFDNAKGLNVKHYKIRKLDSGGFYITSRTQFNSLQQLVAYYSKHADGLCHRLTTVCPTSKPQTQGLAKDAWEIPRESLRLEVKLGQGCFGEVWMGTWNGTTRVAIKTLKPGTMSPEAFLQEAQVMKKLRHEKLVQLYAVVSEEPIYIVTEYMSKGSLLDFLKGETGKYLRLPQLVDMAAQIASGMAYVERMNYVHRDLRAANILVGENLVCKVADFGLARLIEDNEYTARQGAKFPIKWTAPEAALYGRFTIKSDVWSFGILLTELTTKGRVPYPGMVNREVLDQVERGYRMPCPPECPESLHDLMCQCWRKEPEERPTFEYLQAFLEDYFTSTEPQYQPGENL

[40] = test system: A-431; assay: Weight change in A431 tumor bearing mice at 25 mg/kg ip dose, days 7-21 administration; format: functional; settings: route intraperitoneal
[41] = test system: Mus musculus; assay: Weight change of EGFR tumor bearing mice at 200 mg/kg peroral dose, days 1-15 administration; format: functional, organism-based; set-up: dose 200 mg/kg
[42] = target: Fibroblast growth factor receptor (Homo sapiens, UniProt P22607+P11362+P22455+P21802); assay: Inhibition of fibroblast growth factor receptor(FGFR); format: functional
[43] = test system: Mus musculus; assay: Difference in days for treated (T) and control (C) EGFR tumor fragments to reach 750 mg in mice at 25 mg/kg ip dose, administration days 1-15; format: functional; settings: route intraperitoneal
[44] = test system: Mus musculus; assay: Weight change of EGFR tumor bearing mice at 25 mg/kg ip dose, days 1-15 administration; format: functional; settings: route intraperitoneal
[45] = target: Insulin receptor (Homo sapiens, UniProt P06213); assay: Inhibition of insulin receptor(IR); format: functional
Sequence of Insulin receptor (P06213 28-758 limits assumed): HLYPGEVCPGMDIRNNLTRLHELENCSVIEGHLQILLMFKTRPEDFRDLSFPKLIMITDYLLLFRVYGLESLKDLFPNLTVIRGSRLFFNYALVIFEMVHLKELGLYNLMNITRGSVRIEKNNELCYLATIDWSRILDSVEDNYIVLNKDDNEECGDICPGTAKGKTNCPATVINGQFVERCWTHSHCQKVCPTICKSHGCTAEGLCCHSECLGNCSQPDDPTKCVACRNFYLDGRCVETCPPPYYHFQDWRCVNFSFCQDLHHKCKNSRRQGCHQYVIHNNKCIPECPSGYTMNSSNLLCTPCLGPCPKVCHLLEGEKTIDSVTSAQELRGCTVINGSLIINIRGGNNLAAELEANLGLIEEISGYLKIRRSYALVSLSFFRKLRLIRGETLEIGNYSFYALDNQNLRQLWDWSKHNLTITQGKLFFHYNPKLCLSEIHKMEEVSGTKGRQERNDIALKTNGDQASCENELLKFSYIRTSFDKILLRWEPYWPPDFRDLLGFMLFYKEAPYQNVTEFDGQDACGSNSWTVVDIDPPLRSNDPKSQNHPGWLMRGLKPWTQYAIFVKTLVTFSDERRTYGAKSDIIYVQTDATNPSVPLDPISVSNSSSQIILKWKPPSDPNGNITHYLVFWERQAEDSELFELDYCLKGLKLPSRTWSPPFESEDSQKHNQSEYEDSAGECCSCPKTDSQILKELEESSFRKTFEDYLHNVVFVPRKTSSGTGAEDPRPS
Sequence of Insulin receptor (P06213 763-1382 limits assumed): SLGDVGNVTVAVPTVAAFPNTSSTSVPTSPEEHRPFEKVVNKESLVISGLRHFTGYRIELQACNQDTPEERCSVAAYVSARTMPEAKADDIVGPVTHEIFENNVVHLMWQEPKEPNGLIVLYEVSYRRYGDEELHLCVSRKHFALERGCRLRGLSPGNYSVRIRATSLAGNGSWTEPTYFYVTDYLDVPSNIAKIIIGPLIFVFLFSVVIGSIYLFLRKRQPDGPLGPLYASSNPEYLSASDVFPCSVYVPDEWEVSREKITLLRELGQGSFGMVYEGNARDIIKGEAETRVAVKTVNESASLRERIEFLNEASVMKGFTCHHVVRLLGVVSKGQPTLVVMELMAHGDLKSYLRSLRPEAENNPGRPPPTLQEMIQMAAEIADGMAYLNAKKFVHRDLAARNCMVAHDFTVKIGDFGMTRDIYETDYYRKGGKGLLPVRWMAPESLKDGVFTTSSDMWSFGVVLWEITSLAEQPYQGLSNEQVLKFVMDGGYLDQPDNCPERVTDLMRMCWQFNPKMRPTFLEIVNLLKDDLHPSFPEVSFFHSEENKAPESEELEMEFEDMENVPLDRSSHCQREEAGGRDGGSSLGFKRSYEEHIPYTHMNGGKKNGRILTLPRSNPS

[46] = test system: A-431; assay: Difference in days for treated (T) and control (C) A431 tumor fragments to reach 750 mg in mice at 25 mg/kg intraperitoneal dose, administration days 7-21

solubility [1]: 5 mM (≈ 1870 µg/mL)
IC50 [2]: 0.28 nM
Structure (SMILES): O=C(O)CNc1cc2c(Nc3cccc(Br)c3)ncnc2cn1

solubility [1]: 0.11 mM (≈ 41.2 µg/mL)
IC50 [2]: 0.22 nM
Structure (SMILES): CN(CCO)c1cc2c(Nc3cccc(Br)c3)ncnc2cn1

Structure (SMILES): CNc1cc2c(Nc3cccc(Br)c3)ncnc2cn1
Weight change [3]: Weight gain
Weight change [4]: -0.1 g
Weight change [5]: -0.2 g
T/C [6]: 67%
T/C [7]: 27%
Weight change [8]: -1.6 g
T/C [9]: 38%
Weight change [10]: Weight gain
Net cell kill [11]: -1.3 log10
log net cell kill [12]: -1
T-C [13]: 3.7 days
Net cell kill [14]: -0.1 log10
IC50 [15]: 13 nM
T-C [16]: 8.4 days
T-C [17]: 15.2 days
T-C [18]: 1.2 days
T-C [19]: 16 days
solubility [1]: 0.1 mM (≈ 33 µg/mL)
Weight change [20]: -1.3 g
Weight change [21]: -0.8 g
T/C [22]: 41%
T-C [23]: 11.2 days
IC50 [24]: 52 nM
T/C [25]: 14%
T-C [26]: 0.8 days
T/C [27]: 67%
T/C [28]: 38%

solubility [1]: 44 mM (≈ 17100 µg/mL)
IC50 [2]: 0.44 nM
Structure (SMILES): CN(CC(=O)O)c1cc2c(Nc3cccc(Br)c3)ncnc2cn1

solubility [1]: 0.02 mM (≈ 5.59 µg/mL)
IC50 [2]: 2.8 nM
Structure (SMILES): Cc1cccc(Nc2ncnc3cnc(N(C)C)cc23)c1

solubility [1]: 38 mM (≈ 15800 µg/mL)
IC50 [2]: 1.8 nM
IC50 [29]: 19 nM
Structure (SMILES): CN(C)CCCCNc1cc2c(Nc3cccc(Br)c3)ncnc2cn1

solubility [1]: 15 mM (≈ 6150 µg/mL)
IC50 [2]: 0.78 nM
IC50 [29]: 6.3 nM
Structure (SMILES): Brc1cccc(Nc2ncnc3cnc(NCCc4c[nH]cn4)cc23)c1

solubility [1]: 38 mM (≈ 14800 µg/mL)
IC50 [2]: 0.27 nM
IC50 [29]: 449 nM
Structure (SMILES): O=C(O)CCNc1cc2c(Nc3cccc(Br)c3)ncnc2cn1

solubility [1]: 23 mM (≈ 9760 µg/mL)
IC50 [2]: 1.7 nM
IC50 [29]: 9.1 nM
Structure (SMILES): Brc1cccc(Nc2ncnc3cnc(NCCCn4ccnc4)cc23)c1

Structure (SMILES): CCN(CC)CC(O)CNc1cc2c(Nc3cccc(Br)c3)ncnc2cn1 (stereo not drawn)
IC50 [30]: 4.6 nM
Log net cell kill [31]: -0.5 log10
Net cell kill [32]: -0.9 log10
T/C [33]: 94%
Weight change [5]: -0.3 g
T/C [34]: 44%
IC50 [35]: > 50000 nM
Net cell kill [14]: -0.6 log10
IC50 [15]: 28 nM
T/C [36]: 62%
IC50 [37]: 4.6 nM
T-C [38]: 0 days
IC50 [39]: > 50000 nM
Weight change [40]: -0.7 g
solubility [1]: 36 mM (≈ 16000 µg/mL)
Weight change [41]: Weight gain
IC50 [42]: > 50000 nM
T-C [43]: 5 days
Weight change [44]: -0.9 g
T-C [23]: 3.3 days
IC50 [24]: 1100 nM
IC50 [29]: 28 nM
T/C [25]: 77%
IC50 [45]: > 50000 nM
T-C [46]: 5 days

S [1]: > 44 mM
IC50 [2]: 1 nM
IC50 [29]: 5.9 nM
Structure (SMILES): Brc1cccc(Nc2ncnc3cnc(NCCCN4CCOCC4)cc23)c1

IC50 [2]: 117 nM
Structure (SMILES): Cc1nc(Nc2cccc(Br)c2)c2cc(NCCN3CCOCC3)ncc2n1

solubility [1]: 12 mM (≈ 4890 µg/mL)
IC50 [2]: 1.5 nM
IC50 [29]: 13 nM
Structure (SMILES): Brc1cccc(Nc2ncnc3cnc(NCc4cccnc4)cc23)c1

IC50 [2]: 0.19 nM
Structure (SMILES): CNc1cc2c(Nc3cccc(Cl)c3)ncnc2cn1

S [1]: > 40 mM
Structure (SMILES): Cc1cccc(Nc2ncnc3cnc(NCCN4CCOCC4)cc23)c1

solubility [1]: 0.02 mM (≈ 7.2 µg/mL)
IC50 [2]: 0.19 nM
Structure (SMILES): OCCNc1cc2c(Nc3cccc(Br)c3)ncnc2cn1
